Screening results: PubChem, several laboratories
NR2E3 ag-1 – agonists of human NR2E3 nuclear receptor; CHO-S Gal4-NCOR/VP16-NR2E3 two-hybrid, luciferase; inhibition of corepressor binding, % at 3.98 µM; actives 0.35% (n = 360,000); AID 602229;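 active means inhibition above the mean of all tested compounds plus 3 SD, cut at about 70% in these data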;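 further: 0% = DMSO with NR2E3 transfected cells and 100% = cells lacking NR2E3 construct; higher means lower luciferase signal from less NR2E3 corepressor binding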
Target sequence (Q9Y5X4 whole entry, looked up, the tested form may be a part): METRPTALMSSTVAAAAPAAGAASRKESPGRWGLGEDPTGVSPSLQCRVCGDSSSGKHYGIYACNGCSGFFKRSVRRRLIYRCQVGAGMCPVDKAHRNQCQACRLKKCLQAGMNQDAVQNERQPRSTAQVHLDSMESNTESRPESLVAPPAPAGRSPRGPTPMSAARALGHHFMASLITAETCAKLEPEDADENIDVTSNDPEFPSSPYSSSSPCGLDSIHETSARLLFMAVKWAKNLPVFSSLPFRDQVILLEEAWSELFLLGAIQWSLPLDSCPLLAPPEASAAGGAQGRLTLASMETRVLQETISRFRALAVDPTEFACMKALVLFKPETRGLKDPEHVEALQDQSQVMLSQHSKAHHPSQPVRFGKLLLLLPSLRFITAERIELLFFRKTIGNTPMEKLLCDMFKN
NadD block – NadD (S. aureus) enzyme inhibition; actives 0.78% (n = 360,000); purified NadD enzyme, colorimetric absorbance read-out; inhibition, % at 20 µM; in the data active means inhibition above about 26%
NR2E3 ag-2 – activates human photoreceptor nuclear receptor NR2E3; inhibition of corepressor binding, % at 4.78 µM; Q9Y5X4; GST-NR2E3/biotin-RetCOR TR-FRET, 1536-well; actives 0.12% (n = 320,000);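 active means percent inhibition above the cutoff of mean plus 3 SD of all tested compounds, set per screening campaign, cut at about 20% in these data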;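 further: 0% = DMSO wells and 100% = biotin wells as full block of FRET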
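Test system: GST-NR2E3 and biotin-RetCOR proteins | Quantity: 1.35 nM GST-tagged NR2E3 final | Medium: Tris pH 7.5 | Also added: 7 nM biotin-RetCOR | Dosing: Compound at 4.8 µM, single dose | Timing: 5 h at 4 °C | Detection: Time-resolved FRET | Read-out basis: Percent inhibition | Benchmarks: Biotin wells as high control, 0.6% DMSO wells as low control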
MsrA inh – bovine MsrA inhibition | purified bovine MsrA, absorbance read-out | inhibition, % at 15.5 µM | AID 651718 | actives 0.75% (n = 360,000); in the data active means inhibition above about 4.5%;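 further: 0% = vehicle wells with enzyme and 100% = reference inhibitor wells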
MsrA act – activators of bovine methionine sulfoxide reductase A; purified bovine MsrA, absorbance read-out; activation, % at 10.6 µM; actives 0.3% (n = 360,000); AID 602163; in the data active means activation above about 7.5%;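 further: 0% = vehicle and 100% = reference activator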
GalR3 antag – antagonists of human GalR3; O60755; HEK293 GalR3-CNG cAMP membrane potential fluorescence; galR3 body fused to GalR1 C-terminus; inhibition, % at 3 µM; actives 0.44% (n = 360,000); AID 651719;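 active means inhibition above the screen-wide average plus 3 SD, cut at about 13% in these data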;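 further: forskolin and galanin both at EC90 stimulate the cells; cAMP rise reported by CNG channel membrane potential dye signal; 0% = forskolin plus galanin with DMSO and 100% = forskolin alone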
Target sequence (O60755 1-299 limits assumed): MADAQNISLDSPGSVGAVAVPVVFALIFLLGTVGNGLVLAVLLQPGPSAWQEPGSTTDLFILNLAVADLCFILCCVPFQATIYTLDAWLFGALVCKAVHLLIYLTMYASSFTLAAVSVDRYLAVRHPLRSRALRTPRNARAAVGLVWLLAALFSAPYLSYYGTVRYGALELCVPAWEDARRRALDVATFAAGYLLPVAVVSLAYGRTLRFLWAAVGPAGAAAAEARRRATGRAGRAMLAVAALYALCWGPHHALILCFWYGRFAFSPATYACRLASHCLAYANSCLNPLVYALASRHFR
NadD inh conf – confirmation of Staphylococcus aureus NadD inhibitors; purified S. aureus NadD, colorimetric enzyme assay; shares compounds with NadD block; inhibition, % at 20 µM; actives 13% (n = 2,000); AID 624309; in the data active means inhibition mostly above about 42%, no sharp cut-off; inactive means mostly below about 42%
* = called active by the depositor; / = not tested or not shown. An excerpt weighted towards active compounds, which were near 2.5% of everything screened.

SMILES	NR2E3 ag-1	NadD block	NR2E3 ag-2	MsrA inh	MsrA act	GalR3 antag	NadD inh conf
CCNc1ccc(Br)cc(C(=O)/C=C/c2ccc(Cl)cc2Cl)c1=O	-14.1	39.4*	-1.1	1.8	-4.0	-4.8	11.1
C[C@]12c3[nH]c4cc(-c5ccco5)ccc4c3CCN1C(=O)[C@@H](CC(=O)NCC13CC4CC(CC(C4)C1)C3)C[C@@H]2C(=O)N1CCCCC1	-22.9	50.4*	/	2.3	-1.0	-2.3	13.0
Cc1cccc(-c2ncc(CN3CCN(C4CCCC4)C(CCO)C3)cn2)c1 (stereo unspecified)	8.3	6.0	2.5	0.8	-0.8	-1.2	/
C/C=C\C=C\C(=O)Nc1cccc(C2=NOC3(C2)C[C@@H](C(N)=O)N(C(=O)C(c2ccccc2)c2ccccc2)C3)c1 (stereo partly specified)	-28.0	39.2*	4.8	-0.7	-0.5	-8.2	54.8*
CCC(=O)Nc1ccc(S(=O)(=O)N2CCOCC2)cc1	14.3	1.7	-2.6	0.2	0.5	-1.9	/
Cc1cc2c(N)cccc2nn1	-46.6	36.6*	-5.2	0.2	-11.8	-3.5	-0.3
O=C(NC(Cc1c[nH]c2ccccc12)C(=O)N/N=C/c1cccc2ccccc12)c1cccs1 (stereo unspecified)	20.1	37.2*	3.5	3.9	-10.8	-4.9	25.2
COc1ccc(CNC(=O)C2CCN(S(C)(=O)=O)CC2)c(OC)c1	11.6	1.3	2.8	-0.8	-8.1	-8.3	/
COc1cc(/C=C2\SC(=S)NC2=O)ccc1OS(=O)(=O)c1ccccc1	/	/	-0.8	/	/	/	/
CC(C)C[C@H]1CN([C@@H](Cc2ccc(O)cc2)CN2CCC[C@H]2CN2C(=O)C(=O)NC[C@@H]2Cc2ccccc2)C(=O)C(=O)N1CC1CCCCC1	-11.5	22.8	/	1.3	-4.1	-9.9	/
N=c1ccn(O)cc1CCc1ccccc1	-14.5	-0.2	/	-0.1	-1.6	-4.2	/
O=[N+]([O-])c1ccc(CN2CCOCCOCCOCC2)cc1	-11.5	-1.2	-0.1	0.4	-1.8	5.4	/
Cc1cc(C)n2c(NC3CCCCC3)c(-c3ccccn3)nc2n1	-11.0	-0.8	/	0.9	-2.7	-8.8	/
O=C(O)CC1(CC(=O)NCc2ccc(C(F)(F)F)cc2)CCCCC1	-13.5	0.1	3.3	1.3	-2.6	1.8	/
Cc1nc2nc[nH]c2cc1Br	1.5	8.7	6.8	-0.4	1.2	-2.5	/
N#CCC(=O)N/N=C/c1ccc(N2N=C(c3ccccc3)CC2c2ccccc2)cc1 (stereo unspecified)	11.9	48.7*	2.3	3.6	-3.9	-5.0	25.8
CC(C)(C)NC(=O)c1nc2nc(-c3ccccc3)cc(C(F)(F)F)n2n1	-4.3	-0.1	0.1	1.1	-2.0	3.0	/
Nc1nnc(-c2cn(-c3ccccc3)nc2-c2ccc(Cl)cc2)o1	-11.3	-3.2	2.9	-0.2	-2.7	-8.2	/
O=C(Nc1ccc(O)cc1)/C(=C\C=C\c1ccccc1)NC(=O)c1ccccc1	-40.2	-4.6	1.1	1.4	-7.0	-4.7	/
CCOC(=O)c1ccc(-c2ccc(N3C(c4ccsc4)=Cc4ccc(F)cc4C3c3c[nH]c4ccc(C#N)cc34)cc2)cc1F (stereo unspecified)	-46.5	30.4*	/	0.6	-5.3	-7.2	9.8
CC(C)c1ccc(NC(=O)Nc2cc3sccc3n2C)cc1	-17.0	42.0*	7.3	-0.3	-3.0	3.5	27.0
C/C(=N\NC(N)=S)C1=CCC2C3CC[C@H]4CC(O)CC[C@]4(C)C3CC[C@]12C (stereo partly specified)	-8.0	36.4*	-0.2	1.2	-7.4	-9.3	11.8
O=S(=O)(c1ccc(Br)cc1Cl)N1CCCN(c2ccc(C(F)(F)F)cn2)CC1	-5.1	0.9	/	0.2	-1.9	-4.7	/
Oc1ccc(C[C@H]2CN([C@@H](Cc3ccc(O)cc3)CN3CCC[C@@H]3CN3C(=S)NC[C@@H]3Cc3ccccc3)C(=S)N2CC2CCCCCC2)cc1	8.9	47.0*	/	0.4	-4.2	-6.0	27.4
Cc1ccc(Cn2ncc(Cl)c(Cl)c2=O)cc1	-9.5	-2.8	5.7	-0.7	-1.9	-4.7	/
SMILES	NR2E3 ag-1	NadD block	NR2E3 ag-2	MsrA inh	MsrA act	GalR3 antag	NadD inh conf
CCN1CCN(CCNC(=O)c2ccc3c(c2)N(Cc2ccc(F)cc2)C(=O)c2ccccc2S3=O)CC1 (stereo unspecified)	6.7	-4.6	-1.8	-0.9	-1.7	-0.3	/
CCC1SC(C)C/C(=N/NC(N)=O)C1C (stereo unspecified)	5.1	0.3	2.8	-0.4	-4.3	3.3	/
COCCCn1cc(CN2CC(N3CCN(C)CC3)CS2(=O)=O)nn1 (stereo unspecified)	-18.4	-3.3	/	-1.0	0.7	0.8	/
c1ccc(SCc2nc(-c3cccnc3)no2)cc1	-92.8	-3.9	-0.3	0.1	-3.5	-2.8	/
Cc1ccc(Cn2c(CCNc3nc(-c4ccc(Cl)c([N+](=O)[O-])c4)cs3)nc3cc(Cl)c(Cl)cc32)cc1	-1.9	47.9*	-3.8	0.5	-1.1	-3.2	2.1
CC(=O)Cc1nsc(NC(=O)c2ccc(-c3ccc(Cl)c(C(F)(F)F)c3)o2)n1	/	/	-1.4	/	/	/	/
Cc1ccc(N)c([N+](=O)[O-])c1	14.6	6.1	-0.1	0.6	-4.5	0.2	/
COc1cccc2c(=O)c3cccc(N)c3[nH]c12	-6.9	38.5*	-1.1	1.1	-2.7	-2.5	10.4
CCCCCCC(=O)Nc1nc(C)c(-c2csc(Nc3cc(Cl)ccc3C)n2)s1	0.3	39.0*	-3.5	0.2	-4.1	-4.9	11.8
Cc1cccc(-n2ncc3c2CCCC3NC(=O)c2cccs2)c1C (stereo unspecified)	17.4	0.7	/	0.0	0.5	-6.1	/
CCOC(=O)Cn1c(=NC(=O)c2cc(-c3cccs3)nc3ccccc23)sc2cc(S(N)(=O)=O)ccc21	-12.6	55.5*	2.4	2.2	-6.5	-4.5	61.2*
O=[N+]([O-])c1ccc(Nc2nc(NC3CCCCC3)nc(N3CCCC3)n2)cc1	5.2	38.9*	4.2	-0.8	-10.0	-7.7	11.0
O=[N+]([O-])c1cc2c(cc1/C=N/Nc1nc(Nc3ccccc3)nc(N3CCCCC3)n1)OCO2	-30.6	39.4*	1.6	-0.2	-0.5	-3.1	3.3
CC(=O)Nc1ccc(NC(=O)/C=C/c2ccc(Cl)cc2)cc1	-3.8	-3.3	0.1	2.0	-7.9	-1.5	/
Cc1[nH]c2ccccc2c1/C=N/NC(=O)c1cccc(S(=O)(=O)Nc2ccccc2Cl)c1	-0.3	12.8	0.6	2.5	-7.1	-3.8	/
Cc1ccc(Cn2c(C3CCCN3c3nc(-c4ccc(F)cc4)cs3)nc3cc(Cl)c(Cl)cc32)cc1 (stereo unspecified)	3.2	48.8*	-3.4	-0.3	0.3	-3.0	26.1
